pIC50: −log10 of the molar value.
Experiments:
[1] = system: MIA PaCa-2; experiment: Effect on PRKCZ gene expression in human MIAPaCa2 cells at 400 nM after 24 hrs by RNA sequence analysis relative to control; assay type: functional
[2] = system: PANC-1; experiment: Effect on MAPK11 gene expression in human PANC1 cells at 400 nM after 6 hrs by RNA sequence analysis relative to control; assay type: functional
[3] = system: MIA PaCa-2; experiment: Effect on MAPK12 gene expression in human MIAPaCa2 cells at 400 nM after 24 hrs by RNA sequence analysis relative to control; assay type: functional
[4] = system: MIA PaCa-2; experiment: Effect on PFKFB4 gene expression in human MIAPaCa2 cells at 400 nM after 6 hrs by RNA sequence analysis relative to control; assay type: functional
[5] = system: PANC-1; experiment: Effect on GLI1 gene expression in human PANC1 cells at 400 nM after 24 hrs by RNA sequence analysis relative to control; assay type: functional
Procedure, shortened: (§1)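 PANC-1 (0.35 x 10^6) or MIA PaCa-2 (1.5 x 10^6) cells seeded overnight in 60 mm plates, then exposed to 400 nM compound for 6 or 24 h; untreated cells as controls. Cells were mycoplasma-free and STR-certified. Differential expression by RNA-seq, called at FDR < 0.1.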

[6] = system: PANC-1; experiment: Effect on MAPK9 gene expression in human PANC1 cells at 400 nM after 6 hrs by RNA sequence analysis relative to control; assay type: functional
[7] = system: PANC-1; experiment: Growth inhibition of human PANC1 cells after 96 hrs by SRB assay; assay type: functional, cell-based; conditions: PANC-1, 96 h
[8] = system: MIA PaCa-2; experiment: Effect on FASN gene expression in human MIAPaCa2 cells at 400 nM after 24 hrs by RNA sequence analysis relative to control; assay type: functional; procedure, shortened: as §1
[9] = system: MIA PaCa-2; experiment: Effect on SHANK2 gene expression in human MIAPaCa2 cells at 400 nM after 24 hrs by RNA sequence analysis relative to control; assay type: functional
Procedure, shortened: (§2)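 RNA-seq: cells seeded overnight in 60 mm plates (PANC-1 0.35 x 10^6, MIA PaCa-2 1.5 x 10^6 cells/well), then exposed to 400 nM compound for 6 or 24 h against untreated controls. Cell lines mycoplasma-free by RNA-capture ELISA and STR-profiled. Differentially expressed genes called at FDR < 0.1.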

[10] = system: MIA PaCa-2; experiment: Effect on CTBP1 gene expression in human MIAPaCa2 cells at 400 nM after 6 hrs by RNA sequence analysis relative to control; assay type: functional; procedure, shortened: as §1
[11] = system: MIA PaCa-2; experiment: Effect on PRDM16 gene expression in human MIAPaCa2 cells at 400 nM after 6 hrs by RNA sequence analysis relative to control; assay type: functional
[12] = system: PANC-1; experiment: Effect on TP73 gene expression in human PANC1 cells at 400 nM after 6 hrs by RNA sequence analysis relative to control; assay type: functional; procedure, shortened: as §2
[13] = system: MIA PaCa-2; experiment: Effect on MAPK9 gene expression in human MIAPaCa2 cells at 400 nM after 6 hrs by RNA sequence analysis relative to control; assay type: functional
[14] = system: MIA PaCa-2; experiment: Effect on MAPK9 gene expression in human MIAPaCa2 cells at 400 nM after 24 hrs by RNA sequence analysis relative to control; assay type: functional
[15] = system: PANC-1; experiment: Effect on SMO gene expression in human PANC1 cells at 400 nM after 6 hrs by RNA sequence analysis relative to control; assay type: functional; procedure, shortened: as §2
[16] = system: MIA PaCa-2; experiment: Effect on TEAD4 gene expression in human MIAPaCa2 cells at 400 nM after 6 hrs by RNA sequence analysis relative to control; assay type: functional; procedure, shortened: as §2
[17] = system: MIA PaCa-2; experiment: Effect on PRDM16 gene expression in human MIAPaCa2 cells at 400 nM after 24 hrs by RNA sequence analysis relative to control; assay type: functional
[18] = system: MIA PaCa-2; experiment: Effect on PLXNA1 gene expression in human MIAPaCa2 cells at 400 nM after 24 hrs by RNA sequence analysis relative to control; assay type: functional
[19] = system: MIA PaCa-2; experiment: Effect on PIK3R3 gene expression in human MIAPaCa2 cells at 400 nM after 24 hrs by RNA sequence analysis relative to control; assay type: functional
[20] = system: MIA PaCa-2; experiment: Effect on PLXNA1 gene expression in human MIAPaCa2 cells at 400 nM after 6 hrs by RNA sequence analysis relative to control; assay type: functional
[21] = system: MIA PaCa-2; experiment: Effect on PFKFB4 gene expression in human MIAPaCa2 cells at 400 nM after 24 hrs by RNA sequence analysis relative to control; assay type: functional
[22] = system: PANC-1; experiment: Effect on MAPK12 gene expression in human PANC1 cells at 400 nM after 24 hrs by RNA sequence analysis relative to control; assay type: functional

O=C1c2ccc3c4c(c(NCCN5CCCC5)cc(c24)C(=O)N1CCCN1CCOCC1)C(=O)N(CCCN1CCOCC1)C3=O
log2FC [1]: -2.01
log2FC [2]: -0.38
log2FC [3]: -1.23
log2FC [4]: -1.02
log2FC [5]: -0.57
log2FC [6]: -0.28
pIC50 [7]: 7.74
log2FC [8]: -0.54
log2FC [9]: -1.96
log2FC [10]: -0.52
log2FC [11]: -2.73
log2FC [12]: -1.44
log2FC [13]: -0.09
log2FC [14]: -0.6
log2FC [15]: -0.92
log2FC [16]: -0.79
log2FC [17]: -3.39
log2FC [18]: -1.56
log2FC [19]: -1.47
log2FC [20]: -0.98
log2FC [21]: -0.93
log2FC [22]: -1.44
